Assay: Pharmacokinetic study after single oral dose in rabbits
Type: in vivo
Details: male, rabbit, plasma, 2.58 mg/kg
In short: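 Twelve healthy fasted male rabbits (≈1.5 kg), 12 h fast, two groups. Single oral dose suspended in CMC: 2.58 mg/kg parent drug, or 6.45 mg/kg conjugate (2.58 mg/kg drug-equivalent). Water after 1 h. Plasma deproteinised with acetonitrile and filtered, then HPLC-UV at 248 nm (acetonitrile:water 50:50, isocratic, 1 mL/min) against a 1–50 μg/mL standard curve. AUC by linear trapezoidal method.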

AUC(0-inf): 190 ± 4 µg·h/mL
Cmax: 37300 ng/mL
half-life: 4.6 ± 0.19 h
k el: 4.17e-05 s⁻¹
SMILES: CC(C(=O)O)c1ccc(-c2ccccc2)c(F)c1 (stereo not shown) [Standard FLB, 2-(3-fluoro-4-phenylphenyl)propionic acid]
